What was measured:
hERG (KCNH2) = hERG (KCNH2) (Homo sapiens, UniProt Q12809); test: Inhibition of human ERG channel expressed in HEK293 cells at 1 uM by voltage patch clamp technique; format: cell-based; conditions: HEK293 cells that express hERG
[1] = Inhibition of sodium channel in Wistar rat cerebrocortical synaptosomes assessed as inhibition of veratridine-induced depolarization using rhodamine-6G by spectrofluorometry; format: subcellular, Brain
[2] = Neuroprotective activity in guinea pig papillary muscles assessed as action potential duration at 90% repolarization at 3 uM after 30 mins relative to control; format: functional, Cavia porcellus, Muscle tissue
Outline: (§1)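 Intracellular action potentials were evoked by 1 ms pulses at 1.5–3 times the voltage threshold, with all solutions held at 36 °C. APD90 was recorded before and 30 min after compound exposure and expressed against the pre-treatment value.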

[3] = Neuroprotective activity in guinea pig papillary muscles assessed as action potential duration at 90% repolarization at 30 uM after 30 mins relative to control; format: functional, Cavia porcellus, Muscle tissue; outline: as §1
[4] = Neuroprotective activity in guinea pig papillary muscles assessed as action potential duration at 90% repolarization at 10 uM after 30 mins relative to control; format: functional, Cavia porcellus, Muscle tissue; outline: as §1
[5] = Neuroprotective activity in guinea pig papillary muscles assessed as action potential duration at 90% repolarization at 100 uM after 30 mins relative to control; format: functional, Cavia porcellus, Muscle tissue
Outline: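 Action potentials were evoked by 1 ms stimuli at 1.5–3 times threshold voltage, with all solutions kept at 36 °C. APD90 was recorded before compound exposure and again 30 min after.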

Rattus norvegicus [6] = test: Neuroprotective activity in Wistar rat transient middle cerebral artery occlusion model at 8.2 mg/kg, sc administered 30 mins after occlusion; format: functional; conditions: route subcutaneous
Outline: (§2)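 Female Wistar rats, 8 weeks old, underwent 90 min transient MCAO followed by reperfusion. Drug was given sc 30 min after occlusion at 0.8, 2.5 or 8.2 mg/kg, and controls received an equal volume of saline. At 24 h the brain was cut into 7 slices and TTC-stained. Infarct area per slice was measured by image analysis and summed to infarct volume; n = 5–6, mean ± SEM, Student's t-test.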

Rattus norvegicus [7] = test: Neuroprotective activity in Wistar rat transient middle cerebral artery occlusion model at 2.5 mg/kg, sc administered 30 mins after occlusion; format: functional; conditions: route subcutaneous; outline: as §2
Rattus norvegicus [8] = test: Neuroprotective activity in Wistar rat transient MCAO model assessed as reduction in cerebral infarction size at 8.2 mg/kg, sc (reference value: 379.8 +/- 43.8 mm'3); format: functional; conditions: route subcutaneous; outline: as §2
Rattus norvegicus [9] = test: Neuroprotective activity in Wistar rat transient middle cerebral artery occlusion model at 0.8 mg/kg, sc administered 30 mins after occlusion; format: functional; conditions: route subcutaneous; outline: as §2
Rattus norvegicus [10] = test: Neuroprotective activity in sc dosed Wistar rat transient middle cerebral artery occlusion model administered 30 mins after occlusion; format: functional, organism-based; outline: as §2

Sequence of hERG (KCNH2) (Q12809 whole entry): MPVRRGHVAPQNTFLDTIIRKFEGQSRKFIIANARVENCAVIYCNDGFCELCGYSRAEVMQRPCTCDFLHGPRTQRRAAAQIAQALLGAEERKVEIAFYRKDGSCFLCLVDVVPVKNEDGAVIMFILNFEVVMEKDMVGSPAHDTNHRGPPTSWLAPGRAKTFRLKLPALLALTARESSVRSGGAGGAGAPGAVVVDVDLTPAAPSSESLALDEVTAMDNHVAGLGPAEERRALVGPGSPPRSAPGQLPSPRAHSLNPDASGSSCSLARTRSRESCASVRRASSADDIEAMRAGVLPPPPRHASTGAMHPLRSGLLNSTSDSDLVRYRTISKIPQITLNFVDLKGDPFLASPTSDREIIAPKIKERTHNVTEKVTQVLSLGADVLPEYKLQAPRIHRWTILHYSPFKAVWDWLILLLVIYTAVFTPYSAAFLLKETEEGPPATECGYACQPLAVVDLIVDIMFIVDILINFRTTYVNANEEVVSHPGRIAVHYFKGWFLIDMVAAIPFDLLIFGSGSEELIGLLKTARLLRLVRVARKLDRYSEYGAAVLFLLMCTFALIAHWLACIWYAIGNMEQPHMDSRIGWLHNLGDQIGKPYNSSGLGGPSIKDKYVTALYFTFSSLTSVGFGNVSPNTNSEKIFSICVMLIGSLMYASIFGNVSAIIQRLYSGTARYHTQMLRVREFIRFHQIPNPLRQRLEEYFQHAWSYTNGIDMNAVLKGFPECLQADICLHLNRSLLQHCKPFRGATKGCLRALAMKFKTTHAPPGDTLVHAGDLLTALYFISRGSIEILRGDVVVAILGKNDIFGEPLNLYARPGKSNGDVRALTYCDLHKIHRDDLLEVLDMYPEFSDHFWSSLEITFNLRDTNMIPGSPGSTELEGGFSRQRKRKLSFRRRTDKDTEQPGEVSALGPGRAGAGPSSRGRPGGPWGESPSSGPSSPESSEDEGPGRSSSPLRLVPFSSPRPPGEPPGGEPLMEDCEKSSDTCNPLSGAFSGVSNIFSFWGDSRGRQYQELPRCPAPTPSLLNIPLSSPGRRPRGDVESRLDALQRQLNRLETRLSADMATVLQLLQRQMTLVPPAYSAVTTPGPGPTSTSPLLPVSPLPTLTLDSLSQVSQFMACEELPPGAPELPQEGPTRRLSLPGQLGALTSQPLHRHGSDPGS

Row | SMILES | inhibition at 1 µM (hERG (KCNH2)) [%] | IC50 [1] [nM] | other results
1 | Cc1nc(OCCCCCN2CCCCC2)cc(-c2ccc(F)cc2)n1 | 60 | – | –
2 | Cc1cc(OC[C@@H](O)CN2CCN(c3ccc(Cc4ccc(F)cc4)cc3)CC2)c(C)c(C)c1N | 78 | – | –
3 | c1ccc(CN2C[C@H](NC3CCCCC3)[C@@H](c3ccccc3)C2)cc1 | – | 570 | –
4 | c1ccc(CN2C[C@@H](NC3CCCCC3)[C@H](c3ccccc3)C2)cc1 | – | 540 | –
5 | C[C@@H](CN1CC[C@@]2(C)c3cccc(O)c3C[C@@H]1C2(C)C)OCc1ccccc1.Cl | 69 | – | Activity [2]: 96.6%; Activity [3]: 72.9%; Activity [4]: 89.1%
6 | OC(COc1ccc2c(c1)CCC2)CN1CCC(c2nc3ccccc3[nH]2)CC1 (configuration not stated) | 99 | – | –
7 | c1ccc(CN2C[C@H](NC3CCCCC3)[C@H](c3ccccc3)C2)cc1 | 28 | 560 | –
8 | O=C(N[C@@H]1CN(Cc2ccccc2)C[C@H]1c1ccccc1)c1ccccc1 (racemic) | 45 | 1900 | –
9 | c1ccc(CN[C@@H]2CN(Cc3ccccc3)C[C@H]2c2ccccc2)cc1 (racemic) | 57 | 640 | –
10 | O=C(N[C@@H]1CN(Cc2ccccc2)C[C@H]1c1ccccc1)C1CCCCC1 (racemic) | 31 | 480 | –
11 | c1ccc(CN2C[C@@H](NCC3CCCCC3)[C@H](c3ccccc3)C2)cc1 (racemic) | 60 | 320 | –
12 | c1ccc(CN2C[C@@H](Nc3ccccc3)[C@H](c3ccccc3)C2)cc1 (racemic) | 43 | 480 | –
13 | O=C(N[C@@H]1CN(Cc2ccccc2)C[C@H]1C1CCCCC1)C1CCCCC1 (racemic) | 45 | 740 | –
14 | c1ccc(CN[C@@H]2CN(Cc3ccccc3)C[C@H]2C2CCCCC2)cc1 (racemic) | 79 | 900 | –
15 | c1ccc(CN2C[C@@H](NC3CCCCC3)[C@H](C3CCCCC3)C2)cc1 (racemic) | 35 | 740 | –
16 | Cl.Cl.c1ccc(CN2C[C@@H](NC3CCCCC3)[C@H](c3ccccc3)C2)cc1 (racemic) | 8.4 | 510 | Activity [5]: 90.8%; Activity (Rattus norvegicus [6]): 56%; Activity (Rattus norvegicus [7]): 37%; Activity (Rattus norvegicus [8]): 166.7 mm3; Activity (Rattus norvegicus [9]): 27%; Activity [3]: 92.3%; Activity [4]: 95.3%
17 | c1ccc(CN2C[C@@H](NCC3CCCCC3)[C@H](C3CCCCC3)C2)cc1 (racemic) | 60 | 560 | –
18 | c1ccc([C@@H]2CN(C3CCCCC3)C[C@H]2NC2CCCCC2)cc1 (racemic) | – | 3350 | –
19 | c1ccc([C@@H]2CN(CC3CCCCC3)C[C@H]2NC2CCCCC2)cc1 (racemic) | 45 | 380 | –
20 | c1ccc(CN2C[C@@H](NC3CCCCC3)[C@H](c3ccccc3)C2)cc1 (racemic) | – | – | Activity (Rattus norvegicus [10]): Dose-dependent effect

— ChEMBL document CHEMBL2401676, “Synthesis and biological evaluation of pyrrolidine derivatives as novel and potent sodium channel blockers for the treatment of ischemic stroke” (Bioorg Med Chem Lett, 2013)
